Reference: ChEMBL document CHEMBL1132557, “Novel, potent, semisynthetic antimalarial carba analogues of the first-generation 1,2,4-trioxane artemether” (J Med Chem, 1999)

Key:
Plasmodium falciparum [1] = experiment: In vitro antimalarial activity against chloroquine-resistant Plasmodium falciparum K1
Plasmodium falciparum [2] = experiment: In vitro antimalarial activity against chloroquine-sensitive Plasmodium falciparum HB3; type: functional, organism-based
Procedure, shortened: (§1)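 P. falciparum kept in human erythrocytes in RPMI 1640 with 25 mM HEPES, 32 mM NaHCO3, 10% human serum, under 3% O2/4% CO2/93% N2. 48-h assay at 2% parasitemia, 0.5% hematocrit; DMSO stocks diluted in medium; triplicates. [3H]hypoxanthine (0.5 μCi) added at 24 h, harvested 24 h later; IC50 by probit interpolation of log dose-response.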

Mus musculus = experiment: Compound was tested in vivo for antimalarial activity against Plasmodium berghei in the mice (Mus musculus) model.; type: functional
Procedure, shortened: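 Male random Swiss albino mice, 18-22 g, infected ip with 10^7 P. berghei NS-strain parasitized erythrocytes; ip dosing once daily for four consecutive days starting on infection day; vehicle methanol/PBS/DMSO (2:5:3). Parasitemia read the day after last dose; ED50 (50% suppression vs vehicle-only controls) taken from log dose vs parasitemia plot.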

Plasmodium falciparum [3] = experiment: In vitro antimalarial activity against chloroquine-sensitive Plasmodium falciparum K1; type: functional, organism-based
Procedure, shortened: as §1

| SMILES | IC50 (Plasmodium falciparum [1]) [nM] | IC50 (Plasmodium falciparum [2]) [nM] | ED50 (Mus musculus) [mg/kg] | IC50 (Plasmodium falciparum [3]) [nM] |
| --- | --- | --- | --- | --- |
| C[C@H]1[C@@H](CCO)O[C@@H]2OC3(C)CC[C@H]4[C@H](C)CC[C@@H]1[C@@]24OO3 (single isomer, unassigned) | 6.67 | 3.51 | 7.81 |  |
| C[C@H]1[C@@H](CCOCc2cccc(F)c2)O[C@@H]2OC3(C)CC[C@H]4[C@H](C)CC[C@@H]1[C@@]24OO3 (single isomer, unassigned) | 6.43 | 0.32 |  |  |
| C[C@H]1[C@@H](CCOC(=O)c2cccc(F)c2)O[C@@H]2OC3(C)CC[C@H]4[C@H](C)CC[C@@H]1[C@@]24OO3 (single isomer, unassigned) | 3.78 | 0.35 | 6.99 |  |
| C[C@H]1[C@@H](CCOCc2ccc(F)cc2)O[C@@H]2OC3(C)CC[C@H]4[C@H](C)CC[C@@H]1[C@@]24OO3 (single isomer, unassigned) | 6.08 | 0.73 |  |  |
| C[C@H]1[C@@H](CCOC(=O)c2ccc(F)cc2)O[C@@H]2OC3(C)CC[C@H]4[C@H](C)CC[C@@H]1[C@@]24OO3 (single isomer, unassigned) | 1.92 | 0.69 |  |  |
| C[C@@H]1CC[C@H]2[C@@H](C)C(=O)O[C@@H]3O[C@@]4(C)CC[C@@H]1[C@]32OO4 [ARTEMISININ] | 3.6 | 3.04 |  |  |
| C[C@H]1[C@@H](CCOC(=O)c2ccccc2F)O[C@@H]2OC3(C)CC[C@H]4[C@H](C)CC[C@@H]1[C@@]24OO3 (single isomer, unassigned) | 1.12 | 0.53 |  |  |
| C[C@H]1[C@@H](CCOC(=O)c2ccc(C(F)(F)F)cc2)O[C@@H]2OC3(C)CC[C@H]4[C@H](C)CC[C@@H]1[C@@]24OO3 (single isomer, unassigned) | 14.2 | 0.59 |  |  |
| C[C@H]1[C@@H](CCOCc2ccc(C(F)(F)F)cc2)O[C@@H]2OC3(C)CC[C@H]4[C@H](C)CC[C@@H]1[C@@]24OO3 (single isomer, unassigned) |  | 4.24 |  | 3.75 |
| C[C@H]1[C@@H](CCOCc2ccccc2C(F)(F)F)O[C@@H]2OC3(C)CC[C@H]4[C@H](C)CC[C@@H]1[C@@]24OO3 (single isomer, unassigned) | 3.6 | 1.64 |  |  |
| C[C@H]1[C@@H](CCOC(=O)c2cccc(C(F)(F)F)c2)O[C@@H]2OC3(C)CC[C@H]4[C@H](C)CC[C@@H]1[C@@]24OO3 (single isomer, unassigned) | 4.7 | 0.64 |  |  |
| C[C@H]1[C@@H](O)O[C@@H]2O[C@@]3(C)CC[C@H]4[C@H](C)CC[C@@H]1[C@@]24OO3 [ARTENIMOL] | 2.2 | 1.04 | 1.15 |  |
| CO[C@H]1O[C@@H]2O[C@@]3(C)CC[C@H]4[C@H](C)CC[C@@H]([C@H]1C)[C@@]24OO3 [ARTEMETHER] |  |  | 3.15 |  |
